Measured values from PMC9786734 (Biomedical Chromatography, 2022).

Assays:
[1] = Stability of methanolic stock solutions; assay type: physicochemical; settings: 1.5 months at −30°C, methanol
Outline: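 Single-analyte stocks (0.5 mg/ml in methanol, made from 300–500 µg of weighed solid) stored 1.5 months at −30°C, then reanalysed by LC–MS/MS.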

[2] = Stability in mouse plasma QC samples; assay type: in vitro ADME
Outline: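 Pooled female mouse lithium–heparin plasma QCs at high (1,500 ng/ml) and low (6 ng/ml) levels, as 10 µl portions (n = 4). Three conditions: room temperature for 5 and 24 h; three freeze–thaw cycles (1 h thaw at room temperature, 1 day at −30°C); and 1.5 months at −30°C. Quantified by LC–MS/MS after acetonitrile precipitation.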

[3] = Pilot pharmacokinetic and tissue distribution study in mice after oral EAI045; assay type: in vivo, mouse (FVB/NRj wild-type, female)
Outline: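 Five female FVB/NRj mice, 10–15 weeks old, fasted 3 h, then given one 20 mg/kg oral gavage dose. Vehicle: DMSO stock at 4 mg/ml, diluted with polysorbate 80–ethanol (1:1) and 5% glucose to 2 mg/ml. Tail-vein blood taken at 5, 15, 30 min, 1 and 2 h. At 4 h, cardiac puncture under isoflurane, then organs homogenised in 2% BSA. Cmax/Tmax observed; AUC0–t by trapezoidal rule; CL/F = dose/AUC0–t; mean ± SD.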

[4] = Short-term stability in mouse tissue homogenates; assay type: in vitro ADME
Outline: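 Blank homogenate made by homogenising the whole organ in ice-cold 2% (w/v) BSA in water. Medium QC (100 ng/ml) prepared by diluting high-QC plasma into the homogenate. Held 5 h at room temperature (n = 4), then acetonitrile protein precipitation with internal standard and LC–MS/MS quantification. Peak-area ratios were read from a 1/x²-weighted calibration line.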

[5] = female, FVB/NRj, mouse, plasma, po, 20 mg/kg

With `O=C(O)C(c1cc(F)ccc1O)N1Cc2ccccc2C1=O` (stereo not drawn) [PIA, (5‐fluoro‐2‐hydroxyphenyl)(1‐oxo‐1,3‐dihydro‐2H‐isoindol‐2‐yl)acetic acid] the “recovery of methanolic stock solution” value [1] was 98.3%, the recovery at 1.5 months, 6 ng/ml [2] was 110 ± 9.6% and the recovery at 1.5 months, 1500 ng/ml [2] was 90.8 ± 2.4%. The recovery at 5 h, 6 ng/ml [2] was 93.3 ± 1.8%, the recovery at 5 h, 1500 ng/ml [2] was 102 ± 4.1% and the recovery at 24 h, 6 ng/ml [2] was 101 ± 8.3%. It also gave a recovery at 24 h, 1500 ng/ml [2] of 100 ± 6.2%, a concentration at 4 h ([3]; female, FVB/NRj, mouse, brain, po, 20 mg/kg) of 9.8 ng/g and a concentration at 4 h ([3]; female, FVB/NRj, mouse, kidney, po, 20 mg/kg) of 30.8 ng/mL. For the same compound, the AUC(0-t) [3, 5] was 1870 ng·h/mL, the Cmax [3, 5] was 1520 ng/mL and the Tmax [3, 5] was 15 to 30 min. The half-life [3, 5] was 70.2 ± 12.6 min, the “metabolite level compared with EAI045 (ratio)” value ([3]; pilot study, SIWC) was “ca. 5%” and the “metabolite level compared with EAI045” value ([3]; pilot study, all matrices except SIWC) was “higher than 10%”. For the same compound, the “plasma concentration (chromatogram sample)” value ([3]; plasma sample from a single mouse, oral 20 mg/kg EAI045) was 133 ng/mL, the “time by which PIA was more abundant in plasma than the parent drug” value ([3]; plasma, oral 20 mg/kg EAI045, mice) was no more than 15 min and the “absolute amount retrieved from SIWC” value ([3]; small intestine with contents, 4 h after oral 20 mg/kg EAI045, mice, data not shown) was ~ 0.074 % of the EAI045 dose. The recovery at 5 h, 100 ng/ml ([4]; SIWC homogenate) was 104 ± 3.4%, the recovery at 5 h, 100 ng/ml ([4]; brain homogenate) was 99.7 ± 5.1% and the recovery at 5 h, 100 ng/ml ([4]; kidney homogenate) was 99.4 ± 2.4%. The recovery at 5 h, 100 ng/ml ([4]; liver homogenate) was 114 ± 10.9%, the recovery at 5 h, 100 ng/ml ([4]; lung homogenate) was 107 ± 2% and the recovery at 5 h, 100 ng/ml ([4]; spleen homogenate) was 107 ± 7.6%.
